Assays:
[1] = Stimulation of immune response in pretreated thymocytes isolated from Graffi myeloid tumor bearing hamster assessed as migration area after 16 hrs by indirect agarose technique; format: cell-based; settings: cricetinae, thymocyte
How it was run: (§1)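 Cells came from treated tumor-bearing hamsters: spleen cells, thymocytes or blood lymphocytes. They were loaded into 3-mm wells cut in an agarose monolayer in 50 mm Petri dishes and kept 16 h at 37 °C, 5% CO2. The migration area was then measured. The migration index (LIF) is the ratio of experimental to control migration area. Values are means of three experiments.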

[2] = Stimulation of immune response in pretreated thymocytes isolated from Graffi myeloid tumor bearing hamster assessed as ratio of migration area of experimental cells to control cells after 16 hrs by indirect agarose technique; format: cell-based; settings: cricetinae, thymocyte; how it was run: as §1
[3] = Stimulation of immune response in pretreated thymocytes isolated from Graffi myeloid tumor bearing hamster assessed as rosette formation; format: cell-based; settings: cricetinae, thymocyte
[4] = Stimulation of immune response in pretreated thymocytes isolated from Graffi myeloid tumor bearing hamster assessed as number of plaque forming cells after 24 hrs […]; format: cell-based; settings: cricetinae, thymocyte
PBL [5] = test: Stimulation of immune response in pretreated PBL isolated from Graffi myeloid tumor bearing hamster assessed as ratio of migration area of experimental cells to control cells after 16 hrs by indirect agarose technique; format: cell-based; settings: cricetinae; how it was run: as §1
PBL [6] = test: Stimulation of immune response in pretreated PBL isolated from Graffi myeloid tumor bearing hamster assessed as rosette formation; format: cell-based; settings: cricetinae
PBL [7] = test: Stimulation of immune response in pretreated […] isolated from Graffi myeloid tumor bearing hamster assessed as number of plaque forming cells after 24 hrs […]; format: cell-based; settings: cricetinae
PBL [8] = test: Cytotoxicity against solid form of Graffi myeloid tumor bearing hamster PBL after 24 hrs by trypan blue assay; format: cell-based; settings: Cricetinae
How it was run: (§2)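 Thymocytes and peripheral blood lymphocytes came from sexually mature hamsters bearing solid Graffi myeloid tumor. Compounds were made up at 0.5 mg/ml in DMSO, and this stock was diluted 1:10, 1:100, 1:1000 and 1:100,000. Equal volumes of cells and dilution were mixed and held 24 h at 37 °C in humidified 5% CO2. Survival was scored by 0.2% trypan blue exclusion under the microscope, and IC50 was derived.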

PBL [9] = test: Cytotoxicity against PBL isolated from solid form of Graffi myeloid tumor bearing hamster pretreated at 0.5 mg/ml, ip for 5 days measured after 24 hrs by trypan blue assay; settings: Cricetinae
How it was run: (§3)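 Tumor-bearing hamsters first received compound at 0.5 mg/ml i.p. Thymocytes or blood lymphocytes were isolated five days later. These were exposed in vitro to serial dilutions of a DMSO stock (5 mg/ml) for 24 h at 37 °C, 5% CO2, then scored with 0.2% trypan blue. Each IC50 is the mean of three parallel samples in three independent experiments.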

[10] = Cytotoxicity against solid form of Graffi myeloid tumor bearing hamster thymocytes after 24 hrs by trypan blue assay; format: cell-based; settings: cricetinae, thymocyte; how it was run: as §2
[11] = Cytotoxicity against thymocytes isolated from solid form of Graffi myeloid tumor bearing hamster pretreated at 0.5 mg/ml, ip for 5 days measured after 24 hrs by trypan blue assay; settings: cricetinae, thymocyte; how it was run: as §3
[12] = Stimulation of immune response in pretreated spleen cells isolated from Graffi myeloid tumor bearing hamster assessed as migration area after 16 hrs by indirect agarose technique; format: cell-based; settings: cricetinae; how it was run: as §1
[13] = Stimulation of immune response in pretreated spleen cells isolated from Graffi myeloid tumor bearing hamster assessed as ratio of migration area of experimental cells to control cells after 16 hrs by indirect agarose technique; format: cell-based; settings: cricetinae; how it was run: as §1
[14] = Stimulation of immune response in pretreated spleen cells isolated from Graffi myeloid tumor bearing hamster assessed as rosette formation; format: cell-based; settings: cricetinae
[15] = Stimulation of immune response in pretreated spleen cells isolated from Graffi myeloid tumor bearing hamster assessed as number of plaque forming cells after 24 hrs by modified agar-plate method; format: cell-based; settings: cricetinae
How it was run: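 Plaque-forming (haemolysin-producing B) cells were counted by the Cunningham–Szenberg method. Cells from treated tumor-bearing hamsters were mixed with complement and sheep red blood cells and loaded into chambers. Haemolytic zones were counted per 10⁶ lymphocytes. Values are means of three experiments, compared against cells from control animals.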

[16] = Cytotoxicity against pretreated spleen cells isolated from Graffi myeloid tumor bearing hamster assessed as full lysis; format: cell-based; settings: cricetinae
PBL [17] = test: Stimulation of immune response in pretreated PBL isolated from Graffi myeloid tumor bearing hamster assessed as migration area after 16 hrs by indirect agarose technique; format: cell-based; settings: cricetinae; how it was run: as §1

Compound	Activity [1] [mm2]	Ratio [2]	Activity [3]	Activity [4]	Ratio (PBL [5])	Activity (PBL [6])	Activity (PBL [7])	Activity [12] [mm2]	Ratio [13]	Activity [14]	Activity [15]	Activity (PBL [17]) [mm2]	IC50 (PBL [8]) [nM]	IC50 (PBL [9]) [nM]	IC50 [10] [nM]	IC50 [11] [nM]	Activity [16]
CCn1c(-c2cc3c(s2)CCCC3)n[nH]c1=S	997	0.518	Not Active	5287	0.001	Not Active	4992	1823	0	Not Active	3700	–	1810	290	120	460	–
CCNC(=S)NNC(=O)c1cc2c(s1)CCCC2	146	0.08	Not Active	2040	–	Not Active	768	–	–	Not Active	–	–	–	14	110	–	Toxic
Nn1c(-c2cc3c(s2)CCCC3)n[nH]c1=S	1024	0.532	Not Active	7250	1.654	Not Active	5869	1286	–	Not Active	3920	1800	2670	140	2200	12	–
CCNc1nnc(-c2cc3c(s2)CCCC3)s1	1118	0.581	Not Active	15300	–	Not Active	14288	1788	–	Not Active	3928	–	320	410	260	0.0052	–

The next lines start with results.

Activity [1] [mm2]	Ratio [2]	Activity [3]	Activity [4]	Ratio (PBL [5])	Activity (PBL [6])	Activity (PBL [7])	Activity [12] [mm2]	Ratio [13]	Activity [14]	Activity [15]	Activity (PBL [17]) [mm2]	Compound	IC50 (PBL [8]) [nM]	IC50 (PBL [9]) [nM]	IC50 [10] [nM]	IC50 [11] [nM]	Activity [16]
1836	0.954	Not Active	19200	–	Not Active	19920	2332	–	Not Active	4700	–	Nn1c(-c2ccc(-c3ccccc3)s2)n[nH]c1=S	–	12	240	0.001	–
202	0.104	Not Active	7800	–	Not Active	5200	822	–	Not Active	2010	–	CCNC(=S)NNC(=O)c1ccc(-c2ccccc2)s1	1640	320	2100	3500	–
